Screening data: PubChem BioAssay, Broad Institute
The list is not random: actives were taken first. Their share in the collection is about 2.7%.
HIV Env fusion: inhibitors of HIV-1 Env-driven cell-cell fusion, primary screen, HeLa-JRFL effector, CEM21 target cells, luciferase; 360,000 tested, 1.1% active; AID 651610, 2012; inhibition, % at 12.3 µM;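 active = mean replicate inhibition score of at least 50 and every replicate individually at or above 50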;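 note: 0% = plate neutral controls and 100% = maraviroc near 300 nM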
F508del corr: F508del CFTR correction, initial screen, CFBE line, single point; activity (quench increase), % at 7.58 µM; CFBE cells, YFP halide quenching; stimulated with forskolin plus potentiator P3; % fluorescence drop versus neutral controls; 350,000 tested, 0.36% active; AID 720511, 2013;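 active = mean added fluorescence quench of at least 8% versus neutral control, with both replicates also reaching 8%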;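 note: cells transiently co-express mutant CFTR-F508del with the halide-sensitive YFP; corrector assay measuring rescue of mutant channel to the surface after 24 h compound exposure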
FGF22 binding: binders of human FGF22 protein, primary screen, FGF22 synaptogenesis inhibitor project, biophysical, thermal shift, single point; 340,000 tested, 1.5% active; recombinant FGF22 thermal shift, SYPRO orange fluorescence; percent of sucrose octasulfate shift, DMSO zero; activity (Tm shift, normalised), % at 9.99 µM; Fibroblast growth factor 22 (Homo sapiens), Q9HCT0;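 active = mean Tm shift, scaled 0 neutral to 100 positive control, at about 1.3% or above, every replicate too, limit read from the data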
Target sequence (Q9HCT0 whole entry, looked up): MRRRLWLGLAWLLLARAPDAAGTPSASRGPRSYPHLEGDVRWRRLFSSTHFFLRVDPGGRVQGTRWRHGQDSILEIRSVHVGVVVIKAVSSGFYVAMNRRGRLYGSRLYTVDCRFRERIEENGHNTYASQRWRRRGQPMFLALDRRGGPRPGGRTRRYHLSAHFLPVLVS
E-sel inducer: E-selectin induction in HUVECs, primary screen, imaging, HUVEC, immunofluorescence imaging, single point. P16581. normalized: neutral wells 0, TNF-alpha wells 100. activation, % at 7.58 µM. 260,000 tested, 0.37% active. AID 686992, 2013;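 active = mean E-selectin-positive cell signal at least 10% of the positive control, reached in at least 60% of replicates, without over 20% cell loss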
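Material: HUVEC primary endothelial cells; Amount: 3,000 cells per well; Dosing: single concentration; Medium: EGM-2 growth medium on 0.1% gelatin-coated wells; Read-out basis: percent E-selectin-positive cells; Signal: immunofluorescence imaging; Control set: TNF-alpha, DMSO.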
S100A4 MyoIIA: inhibitors of S100A4-myosin IIA peptide binding, primary screen, biochemical, fluorescence polarization, TAMRA-MyoIIA peptide; 360,000 tested, 0.14% active; Protein S100-A4 (Homo sapiens), P26447; inhibition, % at 10.7 µM;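 active = mean inhibition of at least 70% across replicates, with every replicate also reaching that level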
Target sequence (P26447 whole entry, looked up): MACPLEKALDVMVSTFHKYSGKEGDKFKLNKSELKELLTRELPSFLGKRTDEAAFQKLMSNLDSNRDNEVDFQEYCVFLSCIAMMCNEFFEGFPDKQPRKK
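Test system: S100A4 monomer protein; Medium: HEPES pH 7.2 with CaCl2, KCl, NaCl, DTT, Triton; Probe or stimulus: TAMRA-labelled myosin IIA heavy-chain peptide probe, 5 nM; Doses: one dose per compound; Times: polarization read 5 min after assay mix addition, stable 5–60 min; Benchmarks: neutral control DMSO, positive control TFP.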
Numbers without * were called inactive; . = no result given; [ ] = remark or other dose.

SMILES	HIV Env fusion	F508del corr	FGF22 binding	E-sel inducer	S100A4 MyoIIA
Cc1noc(C)c1NC(=O)Nc1ccc2c(c1)C(=O)N([C@@H](C)CO)C[C@H](C)[C@@H](CN(C)CC1CC1)OCCCC[C@H](C)O2	11.6[16.7 µM]	-2.8	0.0	-0.4	3.3
CO[C@H](CN(C)S(=O)(=O)c1ccccc1)[C@@H](C)CN(C(=O)Nc1ccccc1F)[C@@H](C)CO	.	0.8	-0.1	0.0	-18.8
C[C@H](O)C#Cc1ccc2c(c1)O[C@@H](CN(C)C(=O)C1CCC1)[C@H](C)CN([C@@H](C)CO)S2(=O)=O	12.1[16.7 µM]	-3.4	-0.1	0.1	27.8
CCCCn1nc(NC(=O)CCC)c2cc3cc(OC)ccc3nc21	-11.0	-2.6	0.0	.	-2.5
COc1ccc(S(=O)(=O)N2CC[C@@H]3[C@@H](CO)Nc4ccc(-c5cccc(C#N)c5)cc4[C@@H]32)cc1	.	12.6*	-0.3	-0.8	14.8
O=C(O)COc1ccccc1/C=N/NC(=O)c1cc(-c2ccccc2)nc2ccccc12	12.9	3.2	0.0	.	1.5
C[C@H]1CN([C@@H](C)CO)C(=O)Cc2cc(NC(=O)Nc3ccc4c(c3)OCO4)ccc2O[C@@H]1CN(C)C	.	2.9	-0.4	232.9*	44.8
COc1cccc(C(=O)NCC(=O)NNc2ncnc(N)c2[N+](=O)[O-])c1	0.5	-2.1	43.1*	.	-2.1
COc1cccc(NC(=O)C(c2ccccc2)N2CCCC2)c1 (stereo not given)	-5.3	-2.1	43.2*	.	3.6
O=C(c1ccc(NS(=O)(=O)c2cccc3cccnc23)cc1)N1CCCCC1	8.4	-0.4	43.7*	-3.4	0.7
c1ccc(-c2cc3c(N4CCN(c5ncccn5)CC4)ncnc3s2)cc1	-1.1	0.4	43.5*	3.0	5.2
CCN(C[C@H]1N[C@@](C)(C(=O)OC)[C@H]2C(=O)N(Cc3ccccc3)C(=O)[C@@H]12)C(=O)Nc1ccccc1	126.9*	-1.7	0.3	.	-0.1
CCS(=O)(=O)Nc1ccc2c(c1)C(=O)N(C)C[C@H](OC)[C@@H](C)CN(C)[C@H](C)CO2	12.0[16.7 µM]	0.8	-0.5	0.2	-12.1
COc1cccc(NC(=O)N(C)C[C@@H]2Oc3cc(-c4ccccc4F)ccc3S(=O)(=O)N([C@H](C)CO)C[C@H]2C)c1	-2.0[16.7 µM]	-1.6	-0.3	-0.5	-0.5
C[C@H](CO)N1C[C@H](C)[C@H](CN(C)Cc2ccc(Oc3ccccc3)cc2)Oc2c(NC(=O)C3CCOCC3)cccc2C1=O	5.0[16.7 µM]	-0.6	-0.7	167.8*	2.3
CCCc1cc(C(=O)OC)c(NC(=O)CCC(=O)O)s1	11.2	-0.3	43.2*	0.0	1.6
CC(C)C[C@@]12C(=O)N(c3cccc(Cl)c3)C(=O)N1[C@H](c1ccc(Br)cc1)[C@@H]1C(=O)N(C(C)(C)C)C(=O)[C@@H]12	90.7*	-1.9	-0.5	-0.1	-1.6
Cc1cc(C)n2nc(NCc3cccc(Br)c3)nc2n1	105.7*	.	.	.	.
O=C(OCC(=O)c1c[nH]c2ccccc12)c1ccc([N+](=O)[O-])s1	3.8	0.0	0.3	.	-1.7
C[C@@H]1CN([C@@H](C)CO)C(=O)c2cc(-c3cccnc3)cnc2O[C@@H]1CN(C)C(=O)NC1CCCC1	-18.8[16.7 µM]	-2.8	0.0	-0.1	7.3
Cc1ccc(-c2ccc3nnc(SCC(N)=O)n3n2)cc1	10.4	2.5	43.0*	.	-1.7
C[C@H](O)C#Cc1ccc2c(c1)O[C@@H](CN(C)C(=O)CN(C)C)[C@H](C)CN([C@H](C)CO)S2(=O)=O	-16.3[16.7 µM]	1.2	-0.4	-0.2	3.4
COC(=O)[C@]12C[C@H](CC(=O)NCCCN3CCCC3=O)C(=O)N(CCC3=CCCCC3)C1=C[C@H](C(C)(C)C)O[C@@H]2C	44.9	1.3	0.2	-0.2	-0.7
O=C(CSc1ncnc2c1nnn2Cc1ccc(F)cc1)NCC1CCCO1 (stereo not given)	-4.5	2.1	-0.1	-0.5	73.7*
O=C(NC[C@@H]1[C@@H](c2ccccc2)[C@@H](CO)N1Cc1ccccn1)C1CCCC1	.	0.7	.	-0.1	.
SMILES	HIV Env fusion	F508del corr	FGF22 binding	E-sel inducer	S100A4 MyoIIA
C[C@@H]1CN([C@@H](C)CO)C(=O)c2cccc(NC(=O)Nc3cccc4ccccc34)c2O[C@H]1CN(C)C(=O)Nc1ccccc1	-7.8[16.7 µM]	1.8	-0.8	0.3	105.3*
COc1ccccc1-c1ccc2n(c1=O)C[C@@H]1[C@@H](CO)[C@H](C(=O)O)N(C(=O)c3cccnc3)[C@H]21	.	6.2	-0.2	-0.2	-5.9
CC[C@@]12C(=O)N(c3cccc(Cl)c3)C(=O)N1[C@H](c1ccc(Br)cc1)[C@@H]1C(=O)N(C(C)(C)C)C(=O)[C@@H]12	83.9*	-2.3	0.1	0.0	0.9
O=C1OCC2=C1C(c1ccc3c(c1)OCO3)c1cc3c(cc1O2)OCO3 (stereo not given)	34.1	9.8*	-0.2	1.2	-2.9
O=C(CSc1nc(=O)n2ccccc2n1)N1CCCc2ccccc21	0.1	1.8	0.0	32.0*	-7.8
CC(C)C[C@@]12C(=O)N(c3cccc(Br)c3)C(=O)N1[C@H](c1ccc(Cl)cc1)[C@@H]1C(=O)N(C3CCCCC3)C(=O)[C@@H]12	70.3*	-0.8	0.0	-0.2	2.0
CCCC#Cc1ccc2c(c1)O[C@H](CN(C)S(=O)(=O)c1cccc(OC)c1)[C@H](C)CN([C@@H](C)CO)S2(=O)=O	-1.9[16.7 µM]	3.7	.	-0.1	.
COc1ccc(C(=O)N2CC(c3ccccc3)CC2=O)cc1 (stereo not given)	-12.1	-1.3	-0.2	82.9*	3.9
COC(=O)[C@@H]1[C@@H](CO)[C@@H]2Cn3c(ccc(-c4ccncc4)c3=O)[C@@H]2N1Cc1cccc(F)c1	.	0.4	-0.2	-1.7	5.4
Cc1c(C#N)c(NC(=O)CCl)n(Cc2ccc(F)cc2)c1C	-35.8	-3.4	-0.2	41.7*	-22.5
CCCC(=O)Nc1ccc2c(c1)C(=O)N(C)C[C@H](OC)[C@@H](C)CN(CC1CCCC1)[C@@H](C)CO2	0.5[16.7 µM]	-3.2	-0.4	0.0	5.7
O=C(NC1CCC1)[C@@H]1[C@@H](CO)[C@@H]2Cn3c(ccc(C4=CCCC4)c3=O)[C@H]1N2C(=O)c1ccccc1	.	0.2	-0.5	-0.7	2.3
O=C(N[C@@H]1CC[C@H](CCNS(=O)(=O)c2ccc(Cl)cc2)O[C@@H]1CO)c1cccc(F)c1	-5.7[16.7 µM]	-1.5	-0.7	0.3	5.6
Cc1cccc(N2CCN(C(=O)CNC(=O)C3CCCCC3)CC2)c1C	55.6*	-1.4	-0.1	0.9	3.5
CCNc1nc(C(=O)O)nc(N2CCOCC2)n1	1.0	-2.9	43.1*	-0.1	0.1
Cc1cccc(C)c1-n1c(SCC(=O)Nc2ccc(C(=O)O)cc2)nnc1-c1cccc(S(=O)(=O)N(C)C)c1	-1.7	0.1	43.2*	.	3.4
